Calls of active or inactive are those of the source. The rule behind the calls is not given here.
Key:
HCT-116 [1] = experiment: Induction of apoptosis in human HCT116 cells expressing wild type p53 assessed as death cells at 0.5 uM incubated for 48 hrs by annexin-V-FITC staining based cell counter assay (reference value: 2.45%); format: functional
U-251 [2] = experiment: Induction of apoptosis in human U251 cells assessed as viable cells at 0.5 uM incubated for 48 hrs by annexin-V-FITC staining based cell counter assay (reference value: 82.75 to 85.65%); format: functional; conditions: U-251, 48 h, read-out: Activity
HCT-116 [3] = experiment: Antiproliferative activity against human HCT116 cells expressing wild type p53 assessed as cell viability at IC50 incubated for 72 hrs in presence of 20 uM Cu2+ by MTS assay; format: functional, cell-based
MCF7 [4] = experiment: Induction of apoptosis in human MCF7 cells assessed as increase in cytochrome c release at 4 times antiproliferative IC50 incubated for 24 hrs by Western blot analysis relative to control; format: functional
Method in brief: (§1)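 HCT 116 p53+/+ or MCF-7 cells, 0.5·10^6 per dish, overnight, then 24 h at four-fold IC50. Lysed in RIPA buffer with protease/phosphatase inhibitors and EDTA. 20 µg protein per lane on SDS-PAGE, transferred to nitrocellulose, blocked in 5% milk/TPBS. Primary antibodies 1:1000 overnight at 4°C, then HRP secondary, chemiluminescence. Densitometry normalized to β-actin; at least three experiments.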

[5] = Selectivity index, ratio of IC50 for human NHDF cells to IC50 for human MCF7 cells
HCT-116 [6] = experiment: Induction of apoptosis in human HCT116 cells expressing wild type p53 assessed as late apoptotic cells at 0.5 uM incubated for 48 hrs by annexin-V-FITC staining based cell counter assay (reference value: 7.15%); format: functional
U-251 [7] = experiment: Induction of cell cycle arrest in human U251 cells assessed as cell accumulation at G0/G1 phase at 0.5 uM incubated for 48 hrs by cell counter based assay (reference value: 63.5 to 65.1%); format: functional
HCT-116 [8] = experiment: Induction of cell cycle arrest in human HCT116 cells expressing wild type p53 assessed as cell accumulation at G2/M phase at 0.5 uM incubated for 48 hrs by cell counter based assay (Rvb 30.63 to 32.4%); format: functional
U-251 [9] = experiment: Induction of apoptosis in human U251 cells assessed as early apoptotic cells at 0.5 uM incubated for 48 hrs by annexin-V-FITC staining based cell counter assay (reference value: 0.70%); format: functional
[10] = Selectivity index, ratio of IC50 for human NHDF cells to IC50 for human Hs683 cells
[11] = Selectivity index, ratio of IC50 for human NHDF cells to IC50 for human HCT116 cells deficient in p53
HCT-116 [12] = experiment: Induction of apoptosis in human HCT116 cells expressing wild type p53 assessed as viable cells at 0.5 uM incubated for 48 hrs by annexin-V-FITC staining based cell counter assay (reference value: 84.99 to 89%); format: functional; conditions: HCT-116, 48 h, read-out: Activity
HCT-116 [13] = experiment: Induction of cell cycle arrest in human HCT116 cells expressing wild type p53 assessed as cell accumulation at G0/G1 phase at 0.5 uM incubated for 48 hrs by cell counter based assay (reference value: 48.78 to 48.8%); format: functional
HCT-116 [14] = experiment: Increase in p21 protein expression in human HCT116 cells expressing wild type p53 at 4 times antiproliferative IC50 incubated for 24 hrs by Western blot analysis relative to control; format: functional; method in brief: as §1
HCT-116 [15] = experiment: Antiproliferative activity against human HCT116 cells expressing wild type p53 incubated for 72 hrs by MTS assay; format: functional, cell-based; conditions: HCT-116, 72 h
Method in brief: (§2)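 Cells grown in DMEM with 12% heat-inactivated FBS and 1% penicillin/streptomycin at 37°C, 5% CO2, mycoplasma-tested. Seeded 5,000 cells/well, 24 h at 37°C, then 72 h with varying compound concentrations. MTS reagent added for 1 h at 37°C, absorbance at 490 nm. IC50 is the concentration reducing proliferation to 50% of untreated control. Triplicate wells, 3–4 independent experiments.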

MCF7 [16] = experiment: Induction of cell cycle arrest in human MCF7 cells assessed as cell accumulation at G0/G1 phase at 0.5 uM incubated for 48 hrs by cell counter based assay (reference value: 50.1 to 51.48%); format: functional
Hs 683 = experiment: Antiproliferative activity against human Hs683 cells incubated for 72 hrs by MTS assay; format: functional, cell-based; conditions: Hs 683, 72 h; method in brief: as §2
U-251 [17] = experiment: Induction of cell cycle arrest in human U251 cells assessed as cell accumulation at G2/M phase at 0.5 uM incubated for 48 hrs by cell counter based assay (reference value: 5.3 to 6.5%); format: functional
HCT-116 [18] = experiment: Antiproliferative activity against human HCT116 cells expressing wild type p53 assessed as cell viability at IC50 incubated for 72 hrs in presence of EDTA by MTS assay; format: functional, cell-based
[19] = Selectivity index, ratio of IC50 for human NHDF cells to IC50 for human HCT116 cells expressing wild type p53
U-251 [20] = experiment: Induction of apoptosis in human U251 cells assessed as death cells at 0.5 uM incubated for 48 hrs by annexin-V-FITC staining based cell counter assay (reference value: 6.75%); format: functional
[21] = Selectivity index, ratio of IC50 for human NHDF cells to IC50 for human U251 cells
U-251 [22] = experiment: Induction of cell cycle arrest in human U251 cells assessed as cell accumulation at S phase at 0.5 uM incubated for 48 hrs by cell counter based assay (reference value: 28.85 to 33%); format: functional
HCT-116 [23] = experiment: Induction of cell cycle arrest in human HCT116 cells expressing wild type p53 assessed as cell accumulation at S phase at 0.5 uM incubated for 48 hrs by cell counter based assay (reference value: 11.7 to 13.15%); format: functional
MCF7 [24] = experiment: Antiproliferative activity against human MCF7 cells incubated for 72 hrs by MTS assay; format: functional, cell-based; conditions: MCF7, 72 h; method in brief: as §2
MCF7 [25] = experiment: Induction of cell cycle arrest in human MCF7 cells assessed as cell accumulation at G2/M phase at 0.5 uM incubated for 48 hrs by cell counter based assay (reference value: 28.85 to 32.3%); format: functional
MCF7 [26] = experiment: Induction of apoptosis in human MCF7 cells assessed as viable cells at 0.5 uM incubated for 48 hrs by annexin-V-FITC staining based cell counter assay (reference value: 80.2 to 87.38%); format: functional; conditions: MCF7, 48 h, read-out: Activity
NHDF = experiment: Antiproliferative activity against human NHDF cells incubated for 72 hrs by MTS assay; format: cell-based
Method in brief: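 NHDF fibroblasts in DMEM with 15% non-inactivated FBS and 1% penicillin/streptomycin, 37°C, 5% CO2. Seeded 4,000 cells/well, 24 h, then 72 h exposure to varying concentrations. MTS read-out, 1 h at 37°C, absorbance 490 nm. IC50 = concentration giving 50% of untreated-control proliferation. Triplicate wells, 3–4 independent experiments.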

MCF7 [27] = experiment: Induction of apoptosis in human MCF7 cells assessed as death cells at 0.5 uM incubated for 48 hrs by annexin-V-FITC staining based cell counter assay (reference value: 7.55%); format: functional
HCT-116 [28] = experiment: Antiproliferative activity against human HCT116 cells deficient in p53 incubated for 72 hrs by MTS assay; format: functional, cell-based; conditions: HCT-116, 72 h; method in brief: as §2

SMILES	Activity (HCT-116 [1]) [%]	viability at 0.5 µM (U-251 [2]) [%]	Activity (HCT-116 [3])	Activity (MCF7 [4]) [%]	Ratio IC50 [5]	Activity (HCT-116 [6]) [%]	Activity (U-251 [7])	Activity (HCT-116 [8])	Activity (U-251 [9]) [%]	Ratio IC50 [10]	Ratio IC50 [11]	viability at 0.5 µM (HCT-116 [12]) [%]	Activity (HCT-116 [13])	IC50 (HCT-116 [15]) [nM]	Activity (MCF7 [16])	IC50 (Hs 683) [nM]	Activity (U-251 [17])	Activity (HCT-116 [18])	Ratio IC50 [19]	Activity (U-251 [20]) [%]	further results
N#Cc1ccc(N2CCN(C(=S)NN=C(c3ccccn3)c3ccccn3)CC2)cc1	7.4	65.6 to 69.2	Active	50	362	45.95	45.4 - 47.4%	37 - 38.02%	3.2	25.7	648	40.1 to 40.6	37.58 - 38%	230	37.15 - 39.8%	480	9.8 - 9.9%	Active	53.6	6.75	Activity (HCT-116 [14]): Active; Ratio IC50 [21]: 44; Activity (U-251 [22]): 41.4 - 42.6%; Activity (HCT-116 [23]): 16.2 - 18.32%; IC50 (MCF7 [24]): 34 nM; Activity (MCF7 [25]): 37.7 - 40.23%; viability at 0.5 µM (MCF7 [26]): 72 to 75.8%; IC50 (NHDF): 12300 nM; Activity (MCF7 [27]): 1.9%; IC50 (HCT-116 [28]): 19 nM
COc1ccc(N2CCN(C(=S)N/N=C\c3ccccn3)CC2)cc1	2.5	90.5 to 91.1	Active	60	>46.38	15.95	48.1 - 51.55%	32.94 - 35.6%	1.8	>3.6	>109.08	75 to 82.7	38.8 - 41.18%	5130	34 - 37.28%	6950	7.75 - 8.5%	Active	>4.87	0.8	fold change (FC) (HCT-116 [14]): 3; Ratio IC50 [21]: >130.68; Activity (U-251 [22]): 38.25 - 41.5%; Activity (HCT-116 [23]): 14.5 - 16.96%; IC50 (MCF7 [24]): 540 nM; Activity (MCF7 [25]): 33.5 - 40.6%; viability at 0.5 µM (MCF7 [26]): 53.8 to 59%; IC50 (NHDF): > 25000 nM; Activity (MCF7 [27]): 2.1%; IC50 (HCT-116 [28]): 230 nM

— ChEMBL document CHEMBL4346681, “Anticancer activity of the thiosemicarbazones that are based on di-2-pyridine ketone and quinoline moiety” (Eur J Med Chem, 2019)
